From publication PMC4201344 (ACS Chemical Biology, 2014)
Changes are numbered by the printed parent chain. Entries after “also recorded” stand apart in the source; their conditions may differ.

What was measured:
Assay type in all cases: cell-based, C. elegans
[1] = system: GluClβ T6′S, Y206TAG Me–Phe; experiment: two-electrode voltage clamp, Xenopus laevis oocytes, nonsense suppression; conditions: glutamate
GluClβ L9′V = GluClβ L9′V (Caenorhabditis elegans, UniProt Q17328, L286V); experiment: two-electrode voltage clamp, Xenopus laevis oocytes; conditions: glutamate
Outline: (§1)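 C. elegans GluClβ (mammalian codon-optimised) in pGEMhe, mutated by QuikChange; T7 mRNA. […] Voltage clamp at −60 mV in Ca-free ND96, pH 7.5. […] Peak currents taken from baseline, normalised, averaged per concentration, and fit to Hill equation (EC50, nH).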

[2] = system: GluClβ with α signal peptide, T6′S, F96TAG F3–Phe; experiment: two-electrode voltage clamp, Xenopus laevis oocytes, nonsense suppression; conditions: glutamate
[3] = system: GluClβ T6′S, Y206TAG F2–Phe (3,5-F2–Phe); experiment: as above; conditions: glutamate
GluClβ T6′S, T203A = GluClβ T6′S, T203A (Caenorhabditis elegans, UniProt Q17328, T229A/T283S); experiment: two-electrode voltage clamp, Xenopus laevis oocytes; conditions: glutamate
[4] = target: T1, GluClβ with α signal peptide, T6′S, Y156TAG Phe (Caenorhabditis elegans, UniProt Q17328, T283S/Y182F); experiment: two-electrode voltage clamp, Xenopus laevis oocytes, nonsense suppression; conditions: glutamate
T1 sequence (Q17328 23-434 Y182F/T283S): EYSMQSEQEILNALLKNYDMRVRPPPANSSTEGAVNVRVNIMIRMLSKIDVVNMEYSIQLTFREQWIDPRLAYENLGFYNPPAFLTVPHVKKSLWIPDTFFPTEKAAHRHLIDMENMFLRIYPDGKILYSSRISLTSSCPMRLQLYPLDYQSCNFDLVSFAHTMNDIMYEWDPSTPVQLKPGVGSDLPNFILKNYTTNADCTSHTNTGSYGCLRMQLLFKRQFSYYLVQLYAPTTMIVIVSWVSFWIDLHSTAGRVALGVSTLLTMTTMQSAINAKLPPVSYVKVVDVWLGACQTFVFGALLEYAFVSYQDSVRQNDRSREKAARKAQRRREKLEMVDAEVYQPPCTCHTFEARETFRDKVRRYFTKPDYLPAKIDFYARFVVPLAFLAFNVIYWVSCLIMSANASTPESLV
Outline: (§2)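 Site-specific TAG codon, read by 74mer THG73 tRNA ligated to dCA-acylated amino acid; NVOC removed by 5 min xenon-lamp irradiation just before injection. Oocytes coinjected with 37.5 ng mRNA plus ~1 μg/μL tRNA at 48 and 24 h pre-recording; unacylated 76mer tRNA served as read-through control.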

[5] = system: GluClβ T6′S, Y206TAG CN–Phe; experiment: two-electrode voltage clamp, Xenopus laevis oocytes, nonsense suppression; conditions: glutamate
[6] = system: GluClβ with α signal sequence, T6’S, Y206 F2-Phe (3,5-F2–Phe); experiment: two-electrode voltage clamp, Xenopus laevis oocytes, nonsense suppression; conditions: glutamate; no plateau at 100 mM
Outline: as §2

GluClβ T6′S, S126A/Y156F = GluClβ T6′S, S126A/Y156F (Caenorhabditis elegans, UniProt Q17328, S152A/T283S/Y182F); experiment: two-electrode voltage clamp, Xenopus laevis oocytes; conditions: glutamate
Outline: as §1

GluClβ T6′S/T10′S = GluClβ T6′S/T10′S (Caenorhabditis elegans, UniProt Q17328, T283S/T287S); experiment: two-electrode voltage clamp, Xenopus laevis oocytes; conditions: glutamate
GluClβ T6′A = GluClβ T6′A (Caenorhabditis elegans, UniProt Q17328, T283A); experiment: two-electrode voltage clamp, Xenopus laevis oocytes; conditions: glutamate
Outline: as §1

[7] = target: T2, GluClβ with α signal peptide, T6′S, Y156F (Caenorhabditis elegans, UniProt Q17328, T283S/Y182F); experiment: as above; conditions: glutamate
T2 sequence (Q17328 23-434 Y182F/T283S): T1 sequence (Q17328 23-434 Y182F/T283S)
Outline: as §1

[8] = system: GluClβ with α signal peptide, T6′S, F96TAG F1–Phe; experiment: two-electrode voltage clamp, Xenopus laevis oocytes, nonsense suppression; conditions: glutamate
GluClβ T6′S, R40E = GluClβ T6′S, R40E (Caenorhabditis elegans, UniProt Q17328, R66E/T283S); experiment: two-electrode voltage clamp, Xenopus laevis oocytes; conditions: glutamate
Outline: as §1

[9] = system: GluClβ with α signal peptide, T6′S, Y156TAG F3–Phe; experiment: two-electrode voltage clamp, Xenopus laevis oocytes, nonsense suppression; conditions: glutamate
GluClβ A17′S = target: T3, GluClβ A17′S (Caenorhabditis elegans, UniProt Q17328, A294S); experiment: two-electrode voltage clamp, Xenopus laevis oocytes; conditions: glutamate
T3 sequence (Q17328 23-434 A294S): T1 sequence (Q17328 23-434 Y182F/T283S) with F160Y, S261T, A272S

GluClβ L9′F = GluClβ L9′F (Caenorhabditis elegans, UniProt Q17328, L286F); experiment: two-electrode voltage clamp, Xenopus laevis oocytes; conditions: glutamate
Outline: as §1

Sequence of GluClβ T6′A (Q17328 23-434 T283A): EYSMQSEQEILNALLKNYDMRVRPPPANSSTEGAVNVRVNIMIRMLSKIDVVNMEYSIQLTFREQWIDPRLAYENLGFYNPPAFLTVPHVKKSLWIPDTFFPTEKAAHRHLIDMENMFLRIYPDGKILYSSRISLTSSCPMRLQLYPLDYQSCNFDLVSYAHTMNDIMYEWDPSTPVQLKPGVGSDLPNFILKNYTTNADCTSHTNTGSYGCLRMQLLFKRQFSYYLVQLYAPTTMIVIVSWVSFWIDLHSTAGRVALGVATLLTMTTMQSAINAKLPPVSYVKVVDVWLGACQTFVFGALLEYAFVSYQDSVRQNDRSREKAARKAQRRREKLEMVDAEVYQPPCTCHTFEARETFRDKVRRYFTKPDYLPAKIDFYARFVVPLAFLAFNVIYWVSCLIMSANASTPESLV
Sequence of GluClβ T6′S, T203A (Q17328 23-434 T229A/T283S): as the sequence (Q17328 23-434 T283A) above, with T207A, A261S counted along it
Sequence of GluClβ T6′S, R40E (Q17328 23-434 R66E/T283S): as the sequence (Q17328 23-434 T283A) above, with R44E, A261S counted along it
Sequence of GluClβ L9′V (Q17328 23-434 L286V): as the sequence (Q17328 23-434 T283A) above, with A261T, L264V counted along it
Sequence of GluClβ T6′S, S126A/Y156F (Q17328 23-434 S152A/Y182F/T283S): as the sequence (Q17328 23-434 T283A) above, with S130A, Y160F, A261S counted along it
Sequence of GluClβ T6′S/T10′S (Q17328 23-434 T283S/T287S): as the sequence (Q17328 23-434 T283A) above, with A261S, T265S counted along it
Sequence of GluClβ L9′F (Q17328 23-434 L286F): as the sequence (Q17328 23-434 T283A) above, with A261T, L264F counted along it

- EC50 [1]: 98 ± 3 µM
- EC50 (GluClβ L9′V): no response
- EC50 [2]: 39 ± 1 µM
- EC50 ([3]; no plateau at highest concentration 100 mM): > 100 mM
- EC50 (GluClβ T6′S, T203A): 640 ± 10 µM
- Hill (GluClβ T6′S, T203A): 2.3 ± 0.1
- EC50 [4]: 17 ± 1 mM
- Hill [4]: 1.7 ± 0.1
- Imax [4]: 1–4 μA
- EC50 [5]: 19 ± 1 mM
- EC50 [6]: > 100 mM
- EC50 (GluClβ T6′S, S126A/Y156F): no response
- EC50 [7]: 15 ± 1 mM
- Hill [7]: 2.3 ± 0.2
- Imax [7]: 1–5 μA
- EC50 [8]: 80 ± 2 µM
- EC50 [9]: 65 ± 5 mM
- EC50 (GluClβ A17′S): 230 ± 10 µM
- Hill (GluClβ A17′S): 2.5 ± 0.1
- Imax (GluClβ A17′S): 0.6–12 μA
- EC50 (GluClβ L9′F): constitutively active
Structure (SMILES): N[C@@H](CCC(=O)O)C(=O)O [glutamate]
- Hill [1]: 2.4 ± 0.1
- Imax [1]: 0.05–7 μA
- Hill [2]: 2.4 ± 0.2
- Imax [2]: 0.06–0.6 μA
- Imax [3]: 0.1–0.6 μA
- Hill [5]: 2.8 ± 0.2
- Imax [5]: 0.8–6 μA
- EC50 (GluClβ T6′S/T10′S): constitutive activity, some glutamate response
- EC50 (GluClβ T6′A): not functional; also recorded: very low response
- Hill [8]: 2.8 ± 0.2
- Imax [8]: 0.1–0.5 μA
- EC50 (GluClβ T6′S, R40E): nonfunctional; also recorded: no response
- Hill [9]: 1.7 ± 0.1
- Imax [9]: 0.3–2 μA
